Data: ChEMBL document CHEMBL1157849, “The influence of the aziridinyl substituent of benzimidazoles and benzimidazolequinones on toxicity towards normal and Fanconi anaemia cells” (Eur J Med Chem, 2010)
Calls of active or inactive are those of the source. The calls are words filed in the database; no cut-off is given here.

Key:
[1] = Cytotoxicity against human GM00637 cells after 24 hrs by MTT assay; assay type: cell-based; settings: GM00637, 24 h
Outline: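 Cells seeded at 10,000 per well and left 48 h to adhere, then exposed to test solutions in DMSO (2.5% final) for 24 h at 37 °C under humidified 5% CO₂. MTT read-out at 550 nm with 690 nm reference. Viability is expressed as percent of DMSO-only control. IC50 is the concentration reducing mean viability to 50% of control, estimated by nonlinear regression of dose-response curves.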

[2] = test system: PD20i; experiment: Cytotoxicity against FANCD2-deficient human PD20i cells at 0.001 uM after 24 hrs by MTT assay; assay type: functional, cell-based
Outline: (§1)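 PD20i and PD20:RV human fibroblasts grown in alpha-MEM with 15% uninactivated FBS, penicillin–streptomycin, 2 mM L-glutamine, 37 °C, 5% CO₂. Cells seeded at 10,000/well, both lines in parallel on the same plate, adhered 48 h. Compound added in DMSO (2.5% final), 24 h at 37 °C. MTT read at 550 nm (690 nm reference). Viability as % of DMSO-only control, mean of at least three independent experiments.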

[3] = species on record: Homo sapiens; experiment: Cytotoxicity against wild type FANCD2 expressing human PD20:RV cells at 0.001 uM after 24 hrs by MTT assay; assay type: functional, cell-based; outline: as §1

SMILES	IC50 [1] [nM]	Activity [2]	Activity [3]
COc1ccc(OC)c2c1ncn2C[C@@H]1CN1C(c1ccccc1)(c1ccccc1)c1ccccc1 (stereo not given in full)	1260		
CCn1cnc2c(OC)ccc(OC)c21	> 10000		
CO[C@@]12[C@H](COC(N)=O)C3=C(C(=O)C(C)=C(N)C3=O)N1C[C@@H]1N[C@@H]12 [MITOMYCIN]	900		
O=C1C(N2CC2)=CC(=O)c2c1nc1n2CCC1	290	Active	Active
O=C1C(N2CC2)=CC(=O)c2c1nc1n2CCCCC1	560		
COC1=CC(=O)c2c(nc3n2CCCC3)C1=O	> 1500		
COC1=CC(=O)c2c(nc3n2CCCCC3)C1=O	> 1500		
O=C1C=CC(=O)c2c1ncn2C[C@@H]1CN1C(c1ccccc1)(c1ccccc1)c1ccccc1 (stereo not given in full)	150	Active	
CCn1cnc2c1C(=O)C=CC2=O	580		
O=C1C(N2CC2)=CC(=O)c2c1nc1n2CCCC1	1060		
COC1=CC(=O)c2c(nc3n2CCC3)C1=O	360	inactive	
